High-throughput results deposited in PubChem BioAssay by The Scripps Research Institute Molecular Screening Center.
Shown are actives, neighbours in structure and some others; about 3% of the full set was active somewhere.
TAAR1 antag: human TAAR1 antagonism; Q96RJ0; CHO RD-HGA16 TAAR1, Fluo-8 calcium fluorescence, antagonist; inhibition, % at 3 µM; 1.5% of 360,000 active;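 active = inhibition above a per-plate cutoff, the mean inhibition of test compounds on that plate plus 3 SD, cut at about 49% in these data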;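 also: 0% = DMSO plus EC80 beta-PEA response and 100% = DMSO alone without agonist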
Target sequence (Q96RJ0 whole entry, looked up): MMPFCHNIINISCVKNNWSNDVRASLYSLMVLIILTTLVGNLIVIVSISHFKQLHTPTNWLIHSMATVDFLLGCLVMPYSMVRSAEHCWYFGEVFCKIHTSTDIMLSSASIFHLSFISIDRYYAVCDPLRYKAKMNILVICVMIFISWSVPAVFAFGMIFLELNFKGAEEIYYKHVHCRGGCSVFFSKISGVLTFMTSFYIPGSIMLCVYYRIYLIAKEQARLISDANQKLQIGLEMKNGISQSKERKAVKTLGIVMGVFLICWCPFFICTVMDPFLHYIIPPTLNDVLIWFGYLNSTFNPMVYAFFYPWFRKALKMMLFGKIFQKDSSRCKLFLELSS
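System: RD-HGA16 CHO cells with stable hTAAR1 and Gα16 | Probe or stimulus: EC80 β-phenethylamine stimulus | Dosing: 3 µM, single point | Times: Dye loading 75 min at 37 °C, then 30 min room temperature | Measured by: Fluo-8 calcium-sensitive fluorescence | Read-out basis: % inhibition of agonist calcium response | Replicates: n of 1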
CHRM4 antagonist: blocks acetylcholine activation of human M4 receptor. P08173. CHO-hM4 cells, ACh EC80, Fluo-8 calcium fluorescence. inhibition, % at 3 µM. 0.73% of 360,000 active. AID 624125;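 active = inhibition above its plate's cutoff, the mean inhibition of sample wells plus 3 SD, cut at about 27% in these data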;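 also: 0% = acetylcholine EC80 with DMSO and 100% = DMSO without agonist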
TAAR1 agonist: human TAAR1 agonism; Q96RJ0; CHO RD-HGA16 TAAR1, Fluo-8 calcium fluorescence; vehicle wells 0%, saturating PEA agonist 100%; activation, % at 3 µM; 0.99% of 360,000 active;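 active = activation above the mean activation of all test compounds in the run plus 3 SD, cut at about 38% in these data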
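Test system: RD-HGA16 (CHO) cells co-expressing Gα16 and hTAAR1; dosing: one-point dosing at 3 µM (nominal); timing: 17-24 h seeding, 75 min 37 °C dye, 30 min RT; signal: kinetic Fluo-8 calcium fluorescence; read-out basis: % activation relative to PEA EC100 response; controls: DMSO and PEA EC100; replicates: n 1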
CHRM4 PAM: CHRM4 positive allosteric modulation; activation, % at 3 µM; CHO-K1 hM4/Gqi5, Fluo-8 calcium fluorescence, ACh EC20; 0% = ACh EC20, 100% = maximal ACh; 0.4% of 360,000 active; P08173;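 active = activation above its plate's cutoff, the mean activation of sample wells plus 3 SD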
CHRM4 agonist: agonists of human muscarinic M4 receptor (CHRM4); P08173; CHO-K1 hM4/Gqi5, Fluo-8 calcium fluorescence; vehicle 0%, full acetylcholine response 100%; activation, % at 3 µM; 0.14% of 360,000 active; AID 624127;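 active = activation above the run mean over all test wells plus 3 SD, cut at about 32% in these data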;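 also: peak over basal fluorescence ratio per well then scaled between controls; 0% = DMSO wells and 100% = acetylcholine at EC100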
Active calls of the source: *; . = not tested or not shown.

SMILES	TAAR1 antag	CHRM4 antagonist	TAAR1 agonist	CHRM4 PAM	CHRM4 agonist
CC[n+]1ccccc1/C=C/c1ccc(N(C)C)cc1	13.6	2.1	9.3	0.8	1.4
CC(=O)Nc1cccc(NC(=O)c2cc(-c3ccccn3)nc3ccc(Cl)cc23)c1	65.1*	-5.0	9.2	3.5	3.0
Cc1nnc(NC(=O)C2c3ccccc3Oc3ccccc32)s1	-19.5	13.7	18.1	1.2	0.7
NC(=O)COC(=O)c1ccc(S(=O)(=O)NCc2ccco2)cc1	-11.9	-10.9	1.1	19.9*	1.3
Cc1cc(C)c2c3c(sc2n1)C(=O)N(c1ccccc1)CC(=O)N3	-34.5	31.7*	5.4	16.8	3.1
COc1cc(C(=O)NC(=S)N(CCc2ccccc2)CCc2ccccc2)cc(OC)c1OC	53.2*	12.4	6.4	-15.6	6.5
COC(=O)c1cc2c(c3c4cc(C)ccc4n(S(=O)(=O)c4ccc(OC)cc4)c13)C(=O)N(Cc1ccccc1OC)C2	-14.6	.	-0.1	.	.
Cc1c(C(=O)N2CCOCC2)sc2nc(-c3ccccc3)cn12	-3.0	4.9	9.9	-4.4	1.0
CCc1c(C)nc(SCC(=O)c2cccs2)c(C#N)c1C	8.9	38.8*	12.1	79.6*	5.6
CC(C)OCC(O)CN1CCC(Cc2ccccc2)CC1 (configuration not stated)	-14.4	-6.2	2.3	6.1	1.1
CC1(C(=O)NCC2CC2)CCN1C(=O)C1(c2ccccc2)CC1 (configuration not stated)	-14.8	10.3	0.9	-3.7	-0.4
N#C/C(=C\c1ccncc1)c1nc2ccccc2o1	-18.3	-0.7	0.9	-1.6	1.1
Cc1cc(/C=N/NC(N)=S)c(C)n1-c1cccc(Cl)c1	12.0	-3.4	20.8	5.6	2.9
COC(=O)[C@]12C[C@H](CC(=O)NCc3cccc(C(F)(F)F)c3)C(=O)N(Cc3ccccc3)C1=C[C@H](C(C)(C)C)O[C@@H]2C	-15.4	.	-2.0	.	.
CC1CC(C)(C)CC2(C1)NC(=O)N(CC(=O)OCc1ccc(Br)cc1)C2=O (configuration not stated)	22.7	-11.3	41.3*	10.9	-0.2
C#CCNC(=O)C[C@@H]1C[C@@]2(C(=O)OC)CCCCC=C2N(Cc2ccco2)C1=O	-3.8	-1.8	1.9	6.4	0.8
CCCCc1c(-c2ccccc2OC)ncn1Cc1ccc(C(C)(C)C)cc1	-30.5	.	5.5	.	.
Cc1ccccc1S(=O)(=O)Cc1ccc(C(=O)N2CCN(c3ncccn3)CC2)o1	15.0	4.4	14.1	-9.0	7.9
C[C@@H]1ON(C)[C@H]2C[C@H]3c4[nH]c5c(-c6ccccc6F)cccc5c4CCN3C(=O)[C@@H]12	20.2	.	3.6	.	.
CN(C)c1ccc(CNC(=O)C2(C)Cc3c(-c4cccc(C(F)(F)F)c4)ccnc3O2)cc1 (configuration not stated)	-40.9	-11.4	2.3	-6.0	3.3
CCN1C(=O)C(CC(=O)Nc2ccc(OC)cc2)N(CCc2ccc(OC)cc2)C1=S (configuration not stated)	51.5*	4.1	27.9	-5.6	18.6
Cc1cc(C(=O)OCC(=O)NC(C)c2ccc(F)cc2)c(C)o1 (configuration not stated)	-1.2	-6.4	15.5	7.8	1.2
N#Cc1ccc(-c2ccc(F)cc2)nc1Oc1ccc(Cl)c(Cl)c1	-10.1	-1.6	1.8	32.6*	1.1
COc1ccc(OC)c(N2CC(O)(c3cccs3)[N+]3=C2SCCC3)c1 (configuration not stated)	-6.3	2.6	-0.4	0.5	0.4
COc1cccc(NC(=S)N(Cc2ccc(C(=O)O)cc2)Cc2ccc(OC)c(OC)c2)c1	-7.7	8.8	1.5	19.7*	1.0
SMILES	TAAR1 antag	CHRM4 antagonist	TAAR1 agonist	CHRM4 PAM	CHRM4 agonist
CC(C)c1ccc(Oc2cccc3c2S(=O)(=O)N([C@H](C)c2ccccc2)C[C@@H](COCc2ccccc2)O3)cc1	-10.6	.	0.2	.	.
CCCCc1c(-c2ccccc2OC)ncn1CCc1ccccc1OC	28.4	17.7	48.5*	-13.0	16.4
CC1CC(C)CN(C(=O)c2cc(-c3ccncc3)nc3ccccc23)C1 (configuration not stated)	-15.6	1.8	3.3	6.2	2.0
Cc1cccc(C)c1NC(=O)CCn1cnc2ccccc2c1=O	11.6	-1.0	3.2	-4.5	0.2
C=CCN(CC=C)C(=O)CN1C(=O)NC(c2ccccc2)(c2ccccc2)C1=O	-15.5	-36.5	11.2	17.8*	3.2
CC(=O)c1sc(Nc2ccc(Oc3ccccc3)cc2)nc1C	45.8	33.6*	0.3	-15.2	7.1
CCC1(c2ccc(F)cc2)NC(=O)N(CC(=O)Nc2ccc(N3CCCCC3)cc2)C1=O (configuration not stated)	18.8	2.2	59.8*	-2.9	20.6
CC[N+]1(C)CCC(=C2c3ccccc3CC(=O)c3sccc32)CC1 (configuration not stated)	-7.2	99.2*	10.8	-28.9	0.5
CCN(CCOC(=O)Nc1ccc(Cl)cc1)C(=O)Nc1ccc(Cl)cc1	10.3	.	5.1	.	.
O=C(/C=C/[C@H]1O[C@@H](n2cnc3c(NC(=O)c4ccccc4)ncnc32)[C@H](O)[C@@H]1O)NCc1ccc2c(c1)OCO2	-1.4	-6.1	1.0	2.7	-0.1
COC(=O)CSc1nc2ccc(NC(=O)CSc3nnnn3Cc3ccccc3)cc2s1	43.8	26.8*	22.2	-8.3	8.8
COc1ccc(C2(C(=O)Nc3ccc(S(=O)(=O)Nc4nc(C)cc(C)n4)cc3)CCCC2)cc1OC	-17.7	-10.3	0.8	6.4	2.0
C[C@H]1COc2cc(NCCO)ccc2S(=O)(=O)N1	-12.1	.	1.1	.	.
CSc1ncc2[nH]c(C(O)c3ccccc3)nc2n1 (configuration not stated)	-16.1	-10.2	10.4	18.0*	10.3
Cc1cccc(N2CCN(C(=O)c3cc(S(=O)(=O)N(C)C)ccc3N3CCCC3)CC2)c1C	-6.2	-1.2	1.6	-2.1	1.6
CCCC(C)C(=O)Nc1ncc(S(=O)(=O)c2ccc([N+](=O)[O-])cc2)s1 (configuration not stated)	62.2*	10.6	89.5*	-6.6	66.5*
O=C(Cc1cccs1)NCCSc1c(-c2ccc(Cl)cc2)[nH]c2ccccc12	49.0*	5.2	1.0	-5.7	7.0
CC(=O)Nc1ccc(OCC(O)Cn2c3ccccc3c3ccccc32)c(C)c1 (configuration not stated)	64.8*	27.2*	36.4	-11.0	25.6
O=C1CCC(C(=O)N2CCCO2)CN1Cc1cccc(C(F)(F)F)c1 (configuration not stated)	-1.5	-10.1	1.1	18.7*	1.6
CN(C)CCOc1ccc(-c2c(-c3ccccc3)sc3ccccc23)cc1	42.3	28.2*	27.0	0.1	4.3
COc1ccc(O)c(/C=N/n2c(-c3ccco3)csc2=Nc2cccnc2)c1	49.0*	2.9	4.1	-4.7	3.4
CC1=NN(c2ccccc2)C(=O)/C1=C\C=C1\N(C)c2ccccc2C1(C)C	19.1	4.1	54.0*	1.6	9.7
Cc1ccc(-c2c[n+](CC(=O)N3c4ccccc4Sc4ccccc43)c3n2CCC3)cc1	-17.9	99.0*	0.9	-16.9	-0.2
COc1cccc(-c2nc3nc(C)cc(C)n3c2NCc2ccccc2)c1	-13.8	-9.4	2.7	13.3	-0.5
COc1ccccc1-n1c(Cc2cccc3ccccc23)nnc1SCC(=O)O	-3.7	.	0.2	.	.
